Results pooled from the literature.
Each line is one published result; the experiments were not run side by side.
Target: Serine/threonine-protein kinase ULK1 (ULK1, Homo sapiens, UniProt O75385)
Residues used in one study (O75385 1-1050): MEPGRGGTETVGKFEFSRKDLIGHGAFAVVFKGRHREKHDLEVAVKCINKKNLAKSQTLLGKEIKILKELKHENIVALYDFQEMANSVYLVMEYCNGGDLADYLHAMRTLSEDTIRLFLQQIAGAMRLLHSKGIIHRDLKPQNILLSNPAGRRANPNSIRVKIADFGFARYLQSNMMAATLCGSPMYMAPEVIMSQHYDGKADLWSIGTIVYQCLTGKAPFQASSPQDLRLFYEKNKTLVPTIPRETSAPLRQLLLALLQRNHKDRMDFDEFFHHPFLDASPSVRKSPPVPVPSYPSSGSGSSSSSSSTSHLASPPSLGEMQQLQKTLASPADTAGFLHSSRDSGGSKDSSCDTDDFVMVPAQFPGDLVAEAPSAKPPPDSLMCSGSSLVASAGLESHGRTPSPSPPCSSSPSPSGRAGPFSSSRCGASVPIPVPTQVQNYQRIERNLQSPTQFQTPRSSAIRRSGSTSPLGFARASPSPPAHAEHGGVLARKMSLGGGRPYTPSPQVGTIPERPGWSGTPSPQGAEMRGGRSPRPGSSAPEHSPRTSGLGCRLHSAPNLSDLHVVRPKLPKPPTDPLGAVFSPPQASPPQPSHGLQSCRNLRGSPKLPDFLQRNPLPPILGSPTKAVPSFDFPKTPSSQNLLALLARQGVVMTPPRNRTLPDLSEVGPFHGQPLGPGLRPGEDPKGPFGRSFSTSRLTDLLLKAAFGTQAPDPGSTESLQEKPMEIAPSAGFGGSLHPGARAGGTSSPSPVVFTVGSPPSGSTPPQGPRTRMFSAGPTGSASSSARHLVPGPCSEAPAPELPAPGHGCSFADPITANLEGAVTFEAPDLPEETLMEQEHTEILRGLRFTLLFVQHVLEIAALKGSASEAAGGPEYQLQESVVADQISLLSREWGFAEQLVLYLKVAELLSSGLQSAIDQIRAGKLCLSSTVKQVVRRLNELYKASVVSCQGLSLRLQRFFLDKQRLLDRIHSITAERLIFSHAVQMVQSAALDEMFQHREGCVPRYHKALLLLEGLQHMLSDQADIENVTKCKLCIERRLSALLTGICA

C1=C/COCc2cc(ccc2OCCN2CCCC2)Nc2nccc(n2)-c2cccc(c2)COC/1  remaining signal (cell-free assay; 0.1 µM): 90%
COc1ccc2oc(-c3ccc4nc(N)oc4c3)c/c(=N\c3ccccc3NC(=O)CCN)c2c1  remaining binding (binding; 1 µM): 99%
COc1ccc2[nH]c3c4[nH]c5ccc(OC)cc5c4c4c(c3c2c1)C(=O)NC4=O  remaining binding (binding; 1 µM): 100%
Cc1cc(S(=O)(=O)N[C@H]2CC[C@H](CN3CCN(c4ccc(C5CCC(=O)NC5=O)cc4F)CC3)CC2)ccc1Nc1ncc(C(F)(F)F)c(N2CCC[C@](C)(O)C2)n1 (stereo partly drawn)  remaining binding (binding, competition with immobilised ligand; 1 µM): 5.7%
C[C@H]1CC[C@H](n2c3cnccc3c3cnc(Nc4ccc5c(n4)CCN(C(=O)CO)C5)nc32)CC1  remaining signal (cell-free assay; 1 µM): 94%
C=CC(=O)N1CCC([C@@H]2CCNc3c(C(N)=O)c(-c4ccc(Oc5ccccc5)cc4)nn32)CC1  inhibition (enzyme activity, inhibitor; 1 µM): 0%
CCCCC(=O)Nc1ccc(-c2ccc3ncn(CCC)c(=O)c3c2)cn1  remaining binding (binding, competition with immobilised ligand; 0.5 µM): 94%
CO[C@@H]1[C@H](N(C)C(=O)c2ccccc2)C[C@H]2O[C@]1(C)n1c3ccccc3c3c4c(c5c6ccccc6n2c5c31)C(=O)NC4  inhibition (enzyme activity, inhibitor; 1 µM): 7%
C[C@]1(O)CCCN(c2nc(Nc3ccc(S(=O)(=O)N[C@H]4CC[C@H](CN5CCN(c6ccc(C7CCC(=O)NC7=O)cc6F)CC5)CC4)cc3F)ncc2C(F)(F)F)C1 (stereo partly drawn)  remaining binding (binding, competition with immobilised ligand; 1 µM): 49%
